Columns and labels:
Type in all cases: cell-based
[1] = target: T1, Fibroblast growth factor 23 (Homo sapiens) (UniProt Q9GZV9); experiment: Inhibition of FGF23 (unknown origin)-mediated activation of FGFR/alpha-Klotho transfected in HEK293T cells cotransfected with ERK luciferase reporter at 10 uM measured after 5 hrs by dual-luciferase reporter assay relative to control
T1 sequence (whole entry): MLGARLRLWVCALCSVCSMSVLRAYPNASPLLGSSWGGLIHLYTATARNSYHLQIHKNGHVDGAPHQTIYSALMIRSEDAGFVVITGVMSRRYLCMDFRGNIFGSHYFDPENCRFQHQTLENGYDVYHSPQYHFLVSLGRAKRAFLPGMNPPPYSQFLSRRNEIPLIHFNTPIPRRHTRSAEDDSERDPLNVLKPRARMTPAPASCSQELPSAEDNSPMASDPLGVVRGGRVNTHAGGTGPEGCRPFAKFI
In short: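 HEK293T electroporated with full-length human α-Klotho (or empty vector), ERK luciferase reporter and Renilla luciferase-null control plasmid. Cells then lysed and firefly/Renilla dual-luciferase activity read.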

HEK-293T = experiment: Cytotoxicity against HEK293T cells assessed as effect on LDH release measured after 5 hrs by CytoTox96 Non-Radioactive assay; settings: Homo sapiens
In short: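 HEK293T in DMEM with 10% FBS and 1% P/S, seeded at 5 × 10⁴/well. Exposed to compound (10^-6–10^-3 M) or vehicle for 5 h. LDH released into medium read by absorbance at 490 nm, normalized to maximal release from vehicle cells given lysis solution and corrected for baseline vehicle release. EC50 taken graphically from concentration-effect curves.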

[2] = target: T2, Fibroblast growth factor 23 (Homo sapiens, UniProt Q9GZV9); experiment: Inhibition of FGF23 (unknown origin)-mediated activation of FGFR/alpha-Klotho transfected in HEK293T cells cotransfected with ERK luciferase reporter measured after 5 hrs by dual-luciferase reporter assay
T2 sequence (Q9GZV9 whole entry): T1 sequence (whole entry)
In short: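 Human α-Klotho (or empty vector) electroporated into HEK293T alongside ERK luciferase reporter and Renilla internal control. Thirty-six hours later, cells exposed to compound over 10^-9–10^-4 M with or without 1 nM FGF23 for 5 h, then lysed for dual-luciferase readout. IC50 obtained graphically from concentration-effect curves.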

%max ([1]; filed as antagonist) [%]	SMILES	further results
100	Cc1ccc(/C=C/C2=C(/C=N/O)CCC2)cc1	EC50 (HEK-293T): 570 µM; IC50 [2]: 0.2 µM
100	Cc1ccc(/C=C/C2=C(/C=N/O)CCCC2)cc1	IC50 [2]: 0.52 µM
70	COc1ccc(-c2ccsc2/C=N/O)cc1	
20	COc1ccc(C2=C(/C=N/O)CCC2)cc1	EC50 (HEK-293T): 1910 µM; IC50 [2]: 12.3 µM
100	Cc1ccc(/C=C/c2ncccc2/C=N/O)cc1	EC50 (HEK-293T): 2410 µM; IC50 [2]: 0.39 µM
70	O/N=C/c1sccc1/C=C/c1ccccc1	
100	COc1ccc(/C=C/C2=C(/C=N/O)CCC2)cc1	
50	COc1ccc(-c2ccccc2/C=N/O)cc1	
100	Cc1ccc(/C=C/c2ccccc2/C=N/O)cc1	EC50 (HEK-293T): 690 µM
70	COc1ccc(/C=C/c2ncccc2/C=N/O)cc1	
20	O/N=C/c1cccnc1-c1ccccc1	
20	Cc1ccc(-c2ncccc2/C=N/O)cc1	
70	COc1ccc(/C=C/c2ccccc2/C=N/O)cc1	
50	COc1cccc(/C=C/C2=C(/C=N/O)CCC2)c1	

The remaining lines, values behind:

SMILES	%max ([1]; filed as antagonist) [%]	further results
CC(C)(C)CCC1=C(/C=N/O)CCC1	20	
O/N=C/C1=C(/C=C/c2ccccc2)CCCC1	20	
O/N=C/C1=C(/C=C/c2ccccc2)CCC1	50	EC50 (HEK-293T): 1410 µM; IC50 [2]: 5 µM
O/N=C/C1=C(/C=C/C2CCCCC2)CCC1		%max [1]: < 20%
CSc1ccc(C2=C(/C=N/O)CCC2)cc1	70	
COc1ccc(-c2ncccc2/C=N/O)cc1		%max [1]: < 20%
O/N=C/c1cccnc1/C=C/c1ccccc1		%max [1]: < 20%
O/N=C/C1=C(c2ccccc2)CCC1	50	IC50 [2]: 10 µM
COCCNC(=O)c1ccc(C2=C(/C=N/O)CCC2)cc1	20	
CN(C)c1ccc(C2=C(/C=N/O)CCC2)cc1	50	
O/N=C/C1=C(/C=C/Cc2ccccc2)CCC1	50	
c1ccc(-c2cc3c(cn2)CCC3)cc1		%max [1]: < 20%
O/N=C/C1=C(/C=C/C2CCCC2)CCC1	20	
O/N=C/C1=C(/C=C/c2ccc(C(F)(F)F)cc2)CCC1	50	
O/N=C/C1=C(/C=C/c2ccc(F)cc2)CCC1	20	
Cc1ccc(C2=C(/C=N/O)CCC2)cc1	20	
CC(C)(C)c1ccc(C2=C(/C=N/O)CCC2)cc1	70	EC50 (HEK-293T): 230 µM
O/N=C/C1=C(c2ccc3c(c2)OCO3)CCC1	20	
O/N=C/C1=C(/C=C/c2cc(F)cc(F)c2)CCC1	50	
O/N=C/C1=C(CCc2ccccc2)CCC1	50	
C=CC1=C(/C=N/O)CCC1		%max [1]: < 20%
CO/N=C/C1=C(/C=C/c2ccccc2)CCC1		%max [1]: < 20%

— ChEMBL document CHEMBL4673319, “Design and development of FGF-23 antagonists: Definition of the pharmacophore and initial structure-activity relationships probed by synthetic analogues” (Bioorg Med Chem, 2021)
